The target of data set [1] is Ephrin type-B receptor 4 (Homo sapiens) (UniProt P54760). Kind of data set: Inhibition of EPH-B4 assessed as residual activity at 10 uM. In short, it runs like this: (§1)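 Radioactivity-based enzymatic assay against a panel of 131 kinases (Dundee profiling). Activity remaining was measured with compound present at the stated concentration.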
Data set [2] has as its target Serine/threonine-protein kinase 33 (Homo sapiens) (UniProt Q9BYT3). Kind of data set: Inhibition of STK33 assessed as residual activity at 10 uM.
The target in data set [3] is T1, Serine/threonine-protein kinase STK11 (Homo sapiens) (UniProt Q15831).
T1 sequence (whole entry): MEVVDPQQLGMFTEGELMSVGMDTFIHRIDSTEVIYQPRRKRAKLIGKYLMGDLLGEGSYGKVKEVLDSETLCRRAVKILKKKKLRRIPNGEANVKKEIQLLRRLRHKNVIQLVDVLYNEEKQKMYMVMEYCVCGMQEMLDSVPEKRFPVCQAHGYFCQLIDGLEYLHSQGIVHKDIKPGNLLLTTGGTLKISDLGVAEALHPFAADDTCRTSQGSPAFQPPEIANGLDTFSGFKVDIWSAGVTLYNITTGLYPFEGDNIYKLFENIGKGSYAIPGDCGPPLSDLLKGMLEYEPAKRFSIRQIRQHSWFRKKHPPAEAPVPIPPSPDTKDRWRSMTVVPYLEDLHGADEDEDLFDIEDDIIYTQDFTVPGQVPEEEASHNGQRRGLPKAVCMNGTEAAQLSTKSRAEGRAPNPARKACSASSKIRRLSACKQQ
Kind of data set: Inhibition of LKB1 assessed as residual activity at 10 uM relative to control.

Data set [4] addresses MAP kinase-interacting serine/threonine-protein kinase 2 (Homo sapiens) (UniProt Q9HBH9). Kind of data set: Inhibition of MKNK2 assessed as residual activity at 10 uM relative to control.
In data set [5] the test system is Brain. Kind of data set: Volume of distribution at steady state in Swiss albino mouse […] at 1 mg/kg, iv. The format is ADME, organism-based. The arrangement: dose 1 mg/kg, route intravenous. The conditions noted are these: in vivo.
In data set [6] the target is Serine/threonine-protein kinase PAK 2 (Homo sapiens) (UniProt Q13177). Kind of data set: Inhibition of PAK2 assessed as residual activity at 1 uM.
The target of data set [7] is T2, Serine/threonine-protein kinase D1 (Homo sapiens) (UniProt Q15139).
T2 sequence (whole entry): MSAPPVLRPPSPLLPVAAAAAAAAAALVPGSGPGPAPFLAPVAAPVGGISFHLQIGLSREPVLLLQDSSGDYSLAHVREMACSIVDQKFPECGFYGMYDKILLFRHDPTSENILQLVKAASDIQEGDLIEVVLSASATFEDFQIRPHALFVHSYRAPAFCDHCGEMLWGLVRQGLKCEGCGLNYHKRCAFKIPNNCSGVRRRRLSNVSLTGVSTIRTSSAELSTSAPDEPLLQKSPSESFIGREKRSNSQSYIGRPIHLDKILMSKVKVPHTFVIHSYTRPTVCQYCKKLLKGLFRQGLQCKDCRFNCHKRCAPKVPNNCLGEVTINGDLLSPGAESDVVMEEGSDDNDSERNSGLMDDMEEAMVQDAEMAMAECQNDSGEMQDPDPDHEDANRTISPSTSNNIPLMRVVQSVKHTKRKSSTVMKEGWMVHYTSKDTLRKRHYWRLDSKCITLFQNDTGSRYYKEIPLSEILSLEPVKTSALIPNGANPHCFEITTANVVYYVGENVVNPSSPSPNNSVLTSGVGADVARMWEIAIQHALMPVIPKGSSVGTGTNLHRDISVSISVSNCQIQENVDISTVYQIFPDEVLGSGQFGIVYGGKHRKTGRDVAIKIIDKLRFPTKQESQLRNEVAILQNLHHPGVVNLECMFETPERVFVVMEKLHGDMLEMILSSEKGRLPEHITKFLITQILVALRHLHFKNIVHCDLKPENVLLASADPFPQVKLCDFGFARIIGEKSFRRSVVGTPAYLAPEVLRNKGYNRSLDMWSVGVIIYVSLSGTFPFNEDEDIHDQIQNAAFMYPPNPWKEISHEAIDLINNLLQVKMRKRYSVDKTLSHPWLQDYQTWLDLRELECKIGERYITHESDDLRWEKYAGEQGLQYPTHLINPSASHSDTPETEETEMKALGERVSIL
Kind of data set: Inhibition of PKD1 assessed as residual activity at 1 uM.

For data set [8], the target named is Protein-tyrosine kinase 6 (Homo sapiens) (UniProt Q13882). Kind of data set: Inhibition of BRK assessed as residual activity at 1 uM. Put shortly: as §1
The target in data set [9] is Mitogen-activated protein kinase kinase kinase 9 (Homo sapiens) (UniProt P80192). Kind of data set: Inhibition of MLK1 assessed as residual activity at 10 uM relative to control.
Data set [10] is described as follows: Inhibition of PHK assessed as residual activity at 10 uM.
Data set [11] deals with Mitogen-activated protein kinase 10 (Homo sapiens) (UniProt P53779). Kind of data set: Inhibition of JNK3 assessed as residual activity at 10 uM relative to control.
In data set [12] the target is MAP/microtubule affinity-regulating kinase 3 (Homo sapiens) (UniProt P27448). Kind of data set: Inhibition of MARK3 assessed as residual activity at 10 uM relative to control.
Data set [13] relates to Brain. Kind of data set: AUClast in Swiss albino mouse brain at 10 mg/kg, po. In kind it is ADME, organism-based. The arrangement: time 0 - last, dose 10 mg/kg, route oral. The settings on record: in vivo. In short, it runs like this: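 Male Swiss Albino mice, single dose given intravenously (1 mg/kg) or orally (10 mg/kg). Drug measured in plasma and brain, with AUClast taken for each. The brain/plasma ratio is based on AUClast, and oral bioavailability is derived from the IV and PO plasma data.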

Data set [14] addresses Serine/threonine-protein kinase Sgk1 (Homo sapiens) (UniProt O00141). Kind of data set: Inhibition of SGK assessed as residual activity at 10 uM relative to control.

Sequence of Serine/threonine-protein kinase PAK 2 (Homo sapiens) (Q13177 whole entry): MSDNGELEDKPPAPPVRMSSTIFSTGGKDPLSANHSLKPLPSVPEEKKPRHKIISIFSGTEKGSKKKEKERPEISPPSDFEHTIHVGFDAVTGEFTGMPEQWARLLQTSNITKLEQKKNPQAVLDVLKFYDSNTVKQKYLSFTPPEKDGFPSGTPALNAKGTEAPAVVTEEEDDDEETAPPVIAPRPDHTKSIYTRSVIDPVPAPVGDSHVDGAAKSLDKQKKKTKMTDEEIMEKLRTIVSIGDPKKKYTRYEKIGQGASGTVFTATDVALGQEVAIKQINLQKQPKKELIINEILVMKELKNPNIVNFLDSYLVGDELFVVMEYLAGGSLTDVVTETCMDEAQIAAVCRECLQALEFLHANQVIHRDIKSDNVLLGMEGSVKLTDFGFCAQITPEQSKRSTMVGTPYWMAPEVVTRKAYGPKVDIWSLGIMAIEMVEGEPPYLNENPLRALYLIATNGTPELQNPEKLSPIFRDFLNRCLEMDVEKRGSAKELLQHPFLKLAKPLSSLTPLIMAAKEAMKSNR
Sequence of Protein-tyrosine kinase 6 (Homo sapiens) (Q13882 whole entry, looked up): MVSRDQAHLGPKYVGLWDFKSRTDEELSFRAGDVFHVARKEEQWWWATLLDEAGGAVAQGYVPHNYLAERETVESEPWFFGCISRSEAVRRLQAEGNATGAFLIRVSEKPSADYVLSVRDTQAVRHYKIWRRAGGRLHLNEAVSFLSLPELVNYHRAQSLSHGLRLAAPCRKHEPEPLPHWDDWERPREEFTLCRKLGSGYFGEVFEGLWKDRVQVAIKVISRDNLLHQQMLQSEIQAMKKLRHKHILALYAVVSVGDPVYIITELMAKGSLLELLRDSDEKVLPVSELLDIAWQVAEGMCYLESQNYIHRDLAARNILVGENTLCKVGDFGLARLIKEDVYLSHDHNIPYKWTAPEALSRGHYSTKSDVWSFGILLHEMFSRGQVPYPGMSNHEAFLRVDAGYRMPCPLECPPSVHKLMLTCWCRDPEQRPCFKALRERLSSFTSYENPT
Sequence of Serine/threonine-protein kinase Sgk1 (Homo sapiens) (O00141 whole entry): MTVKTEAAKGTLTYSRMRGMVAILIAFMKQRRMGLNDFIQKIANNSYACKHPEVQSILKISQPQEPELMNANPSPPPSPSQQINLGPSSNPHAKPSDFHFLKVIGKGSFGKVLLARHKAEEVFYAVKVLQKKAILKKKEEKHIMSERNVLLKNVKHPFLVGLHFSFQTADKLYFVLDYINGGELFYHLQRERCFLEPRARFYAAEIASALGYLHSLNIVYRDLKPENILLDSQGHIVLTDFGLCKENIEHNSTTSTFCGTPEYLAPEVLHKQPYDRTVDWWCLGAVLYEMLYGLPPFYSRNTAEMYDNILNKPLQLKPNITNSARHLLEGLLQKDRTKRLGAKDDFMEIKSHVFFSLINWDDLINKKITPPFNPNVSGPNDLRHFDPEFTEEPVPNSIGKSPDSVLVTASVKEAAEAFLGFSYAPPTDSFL
Sequence of Ephrin type-B receptor 4 (Homo sapiens) (P54760 whole entry): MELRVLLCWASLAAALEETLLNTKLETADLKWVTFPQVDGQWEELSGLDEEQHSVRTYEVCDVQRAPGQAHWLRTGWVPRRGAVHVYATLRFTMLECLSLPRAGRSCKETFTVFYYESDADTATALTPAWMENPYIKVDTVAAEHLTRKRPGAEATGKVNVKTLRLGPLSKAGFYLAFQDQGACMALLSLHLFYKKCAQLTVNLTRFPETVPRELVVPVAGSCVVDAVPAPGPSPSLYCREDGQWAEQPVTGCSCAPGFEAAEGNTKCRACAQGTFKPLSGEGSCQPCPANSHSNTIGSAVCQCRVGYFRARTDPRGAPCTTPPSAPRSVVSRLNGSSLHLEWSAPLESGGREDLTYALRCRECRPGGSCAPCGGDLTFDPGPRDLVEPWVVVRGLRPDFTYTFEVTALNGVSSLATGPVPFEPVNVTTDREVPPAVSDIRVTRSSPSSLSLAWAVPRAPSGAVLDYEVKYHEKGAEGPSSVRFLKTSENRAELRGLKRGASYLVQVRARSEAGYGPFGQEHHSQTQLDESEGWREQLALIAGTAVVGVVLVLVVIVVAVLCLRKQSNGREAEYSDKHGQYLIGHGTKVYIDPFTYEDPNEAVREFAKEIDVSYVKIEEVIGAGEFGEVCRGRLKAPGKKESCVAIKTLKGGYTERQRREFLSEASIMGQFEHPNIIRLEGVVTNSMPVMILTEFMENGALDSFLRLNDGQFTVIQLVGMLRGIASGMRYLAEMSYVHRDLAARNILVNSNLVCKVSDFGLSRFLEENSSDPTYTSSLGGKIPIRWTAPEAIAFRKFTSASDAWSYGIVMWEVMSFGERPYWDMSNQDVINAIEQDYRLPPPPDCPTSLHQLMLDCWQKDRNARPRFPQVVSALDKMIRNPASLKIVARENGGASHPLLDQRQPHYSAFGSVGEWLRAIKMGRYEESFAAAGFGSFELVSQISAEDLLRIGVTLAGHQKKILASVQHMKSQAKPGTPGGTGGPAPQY
Sequence of MAP kinase-interacting serine/threonine-protein kinase 2 (Homo sapiens) (Q9HBH9 whole entry, looked up): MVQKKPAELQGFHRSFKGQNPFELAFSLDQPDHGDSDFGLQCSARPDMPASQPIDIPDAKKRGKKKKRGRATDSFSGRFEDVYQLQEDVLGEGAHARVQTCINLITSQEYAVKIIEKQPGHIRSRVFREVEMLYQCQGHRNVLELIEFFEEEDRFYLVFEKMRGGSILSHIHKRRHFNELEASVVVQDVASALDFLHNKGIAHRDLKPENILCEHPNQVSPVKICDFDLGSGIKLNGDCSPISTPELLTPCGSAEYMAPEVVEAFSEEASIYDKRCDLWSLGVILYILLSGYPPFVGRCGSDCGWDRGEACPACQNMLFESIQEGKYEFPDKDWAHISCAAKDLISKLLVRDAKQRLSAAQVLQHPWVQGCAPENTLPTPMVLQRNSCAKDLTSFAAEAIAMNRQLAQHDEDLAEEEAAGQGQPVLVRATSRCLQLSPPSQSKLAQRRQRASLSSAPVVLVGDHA
Sequence of Mitogen-activated protein kinase kinase kinase 9 (Homo sapiens) (P80192 whole entry, looked up): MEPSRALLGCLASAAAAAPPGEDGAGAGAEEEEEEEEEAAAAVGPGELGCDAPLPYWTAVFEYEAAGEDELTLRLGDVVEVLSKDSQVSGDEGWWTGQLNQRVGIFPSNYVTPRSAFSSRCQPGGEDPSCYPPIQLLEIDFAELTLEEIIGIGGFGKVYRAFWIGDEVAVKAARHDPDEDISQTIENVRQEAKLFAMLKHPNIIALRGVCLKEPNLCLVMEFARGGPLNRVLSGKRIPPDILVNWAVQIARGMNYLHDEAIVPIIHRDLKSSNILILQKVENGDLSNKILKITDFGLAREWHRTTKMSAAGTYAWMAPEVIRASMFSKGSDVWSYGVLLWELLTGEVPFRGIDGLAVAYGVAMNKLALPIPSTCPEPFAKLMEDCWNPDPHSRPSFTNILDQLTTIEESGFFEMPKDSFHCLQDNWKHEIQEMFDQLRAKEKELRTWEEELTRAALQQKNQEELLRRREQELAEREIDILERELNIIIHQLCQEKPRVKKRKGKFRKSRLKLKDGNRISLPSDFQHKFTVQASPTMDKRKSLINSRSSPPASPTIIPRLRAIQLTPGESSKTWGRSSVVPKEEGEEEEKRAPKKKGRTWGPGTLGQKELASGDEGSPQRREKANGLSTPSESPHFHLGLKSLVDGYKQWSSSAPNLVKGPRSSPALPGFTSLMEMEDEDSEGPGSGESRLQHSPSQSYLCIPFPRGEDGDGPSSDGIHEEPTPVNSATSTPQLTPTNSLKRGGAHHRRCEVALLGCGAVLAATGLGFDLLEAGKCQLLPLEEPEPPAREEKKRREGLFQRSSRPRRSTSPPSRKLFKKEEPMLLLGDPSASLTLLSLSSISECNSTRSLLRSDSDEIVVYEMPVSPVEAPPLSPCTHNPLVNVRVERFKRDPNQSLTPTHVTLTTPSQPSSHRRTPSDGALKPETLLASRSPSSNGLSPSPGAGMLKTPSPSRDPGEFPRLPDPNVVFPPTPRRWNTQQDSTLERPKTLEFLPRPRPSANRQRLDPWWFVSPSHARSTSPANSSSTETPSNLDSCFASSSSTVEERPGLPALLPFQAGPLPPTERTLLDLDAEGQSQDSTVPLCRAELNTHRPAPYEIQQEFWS
Sequence of Serine/threonine-protein kinase 33 (Homo sapiens) (Q9BYT3 whole entry, looked up): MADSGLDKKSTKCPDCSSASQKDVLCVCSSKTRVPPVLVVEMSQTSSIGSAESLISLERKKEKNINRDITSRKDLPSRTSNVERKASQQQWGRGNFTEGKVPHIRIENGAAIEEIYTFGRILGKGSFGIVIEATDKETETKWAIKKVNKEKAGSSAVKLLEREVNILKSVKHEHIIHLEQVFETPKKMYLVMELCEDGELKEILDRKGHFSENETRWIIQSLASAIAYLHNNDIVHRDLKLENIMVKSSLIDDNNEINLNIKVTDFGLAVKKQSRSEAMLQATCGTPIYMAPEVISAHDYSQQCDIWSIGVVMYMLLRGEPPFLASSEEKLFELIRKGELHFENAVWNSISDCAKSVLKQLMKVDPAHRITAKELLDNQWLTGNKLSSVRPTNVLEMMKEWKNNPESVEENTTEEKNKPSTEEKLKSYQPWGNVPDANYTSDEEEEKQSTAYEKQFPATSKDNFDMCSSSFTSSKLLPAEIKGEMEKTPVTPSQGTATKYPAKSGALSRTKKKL
Sequence of Mitogen-activated protein kinase 10 (Homo sapiens) (P53779 whole entry): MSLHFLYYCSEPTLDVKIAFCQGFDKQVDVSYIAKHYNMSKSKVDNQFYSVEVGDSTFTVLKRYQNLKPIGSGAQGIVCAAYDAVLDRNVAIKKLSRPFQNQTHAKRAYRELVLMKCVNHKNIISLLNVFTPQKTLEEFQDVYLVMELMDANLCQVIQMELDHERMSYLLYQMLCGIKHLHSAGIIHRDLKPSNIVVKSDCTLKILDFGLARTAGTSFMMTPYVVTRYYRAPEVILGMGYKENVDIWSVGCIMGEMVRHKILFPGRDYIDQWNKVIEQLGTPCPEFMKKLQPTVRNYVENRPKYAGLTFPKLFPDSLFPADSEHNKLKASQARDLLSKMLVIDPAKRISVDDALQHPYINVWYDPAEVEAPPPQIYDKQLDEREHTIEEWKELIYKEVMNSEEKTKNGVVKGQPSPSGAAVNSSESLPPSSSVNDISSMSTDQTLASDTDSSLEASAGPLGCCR

As for `O=C(Nc1cccnc1)c1cc(-c2ccnc(F)c2)ccc1OCc1ccccc1`, the Activity in data set [1] worked out at 108%; in data set [2] it was 56%; in data set [3], 71%; in data set [4], 52%; in data set [6] it was 116%; in [7] it was 80%. For the same compound, the Activity in data set [8] came to 103%; in [9] it was 74%; in data set [10] it was 75%; in data set [11], 52%; in [12], 50%; in [14], 33%. In the data set with Brain [5], this compound showed a Vdss of 1.6 L/kg. Moreover, the AUClast in the data set on Brain [13] was 1539.4 ng·h/mL.

The values above are taken from ChEMBL document CHEMBL2203081 (Bioorg Med Chem Lett, 2012).
